Measured values: ChEMBL document CHEMBL1135838, “alpha(1)-Adrenoceptor agonists: the identification of novel alpha(1A )subtype selective 2'-heteroaryl-2-(phenoxymethyl)imidazolines” (Bioorg Med Chem Lett, 2002)

Tests used:
[1] = target: T1, Alpha-1B adrenergic receptor (Homo sapiens, UniProt P35368); test: Activation of recombinant human adrenergic, alpha-1B receptor expressed in rat-1 fibroblasts determined via calcium mobilization through Gq coupled PLC pathway; type: functional
T1 sequence (P35368 whole entry): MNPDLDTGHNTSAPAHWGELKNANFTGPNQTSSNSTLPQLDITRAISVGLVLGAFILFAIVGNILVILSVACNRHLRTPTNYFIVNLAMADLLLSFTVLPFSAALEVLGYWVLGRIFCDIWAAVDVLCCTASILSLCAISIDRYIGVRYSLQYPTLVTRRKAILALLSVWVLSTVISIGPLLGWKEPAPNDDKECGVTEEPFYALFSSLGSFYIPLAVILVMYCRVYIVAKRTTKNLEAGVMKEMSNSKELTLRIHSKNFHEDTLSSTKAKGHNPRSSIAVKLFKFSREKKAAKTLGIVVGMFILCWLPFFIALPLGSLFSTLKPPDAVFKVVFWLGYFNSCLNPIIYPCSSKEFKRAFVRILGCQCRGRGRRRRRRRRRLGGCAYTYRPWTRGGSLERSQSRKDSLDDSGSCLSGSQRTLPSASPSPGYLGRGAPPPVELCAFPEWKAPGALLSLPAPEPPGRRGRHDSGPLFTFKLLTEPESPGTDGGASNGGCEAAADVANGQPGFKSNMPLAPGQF
In short: (§1)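 Rat-1 fibroblasts stably expressing cloned human α1A (clone #137-12), α1B (clone #37-11) or α1D (clone #16-7) adrenoceptor were loaded with the Calcium Green calcium-sensitive dye. Gq/PLC-coupled calcium mobilization was read on a FLIPR. Eleven-point concentration–response curves, with a top concentration typically 5 μM, were normalized to the 40 μM phenylephrine response to give pEC50 and % efficacy. Values are the mean of ≥2 experiments.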

[2] = target: T2, Alpha-1B adrenergic receptor (Homo sapiens) (UniProt P35368); test: Activation of human alpha-1B receptor expressed in rat-1 fibroblasts by calcium mobilization of Gq coupled PLC as percent phenylephrine (40 uM) response; type: functional; in short: as §1
T2 sequence (whole entry): T1 sequence (P35368 whole entry)

[3] = target: T3, Alpha-1D adrenergic receptor (Homo sapiens, UniProt P25100); test: Activation of recombinant human adrenergic, alpha-1D receptor expressed in rat-1 fibroblasts assayed via calcium mobilization through Gq coupled PLC pathway; type: functional; in short: as §1
T3 sequence (P25100 whole entry): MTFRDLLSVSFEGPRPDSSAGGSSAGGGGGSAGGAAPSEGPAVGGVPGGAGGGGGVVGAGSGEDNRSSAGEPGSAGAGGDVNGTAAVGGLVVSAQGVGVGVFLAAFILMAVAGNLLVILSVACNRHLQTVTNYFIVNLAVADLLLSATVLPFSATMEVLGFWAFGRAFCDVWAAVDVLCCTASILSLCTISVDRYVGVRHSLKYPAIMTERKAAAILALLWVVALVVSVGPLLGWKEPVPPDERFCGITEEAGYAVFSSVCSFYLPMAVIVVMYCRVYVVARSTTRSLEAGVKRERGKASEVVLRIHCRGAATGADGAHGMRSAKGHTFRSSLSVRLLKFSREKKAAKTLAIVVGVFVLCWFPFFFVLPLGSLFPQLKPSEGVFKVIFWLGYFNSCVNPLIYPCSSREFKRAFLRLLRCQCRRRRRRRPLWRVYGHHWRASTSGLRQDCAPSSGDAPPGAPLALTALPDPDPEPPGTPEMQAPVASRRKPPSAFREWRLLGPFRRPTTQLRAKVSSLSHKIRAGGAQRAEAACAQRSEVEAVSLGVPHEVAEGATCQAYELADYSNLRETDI

[4] = target: T4, Alpha-1D adrenergic receptor (Homo sapiens) (UniProt P25100); test: Ability to activate human alpha-1D receptor expressed in rat-1 fibroblasts as calcium mobilization through Gq coupled PLC pathway relative to phenylephrine response; type: functional; in short: as §1
T4 sequence (whole entry): T3 sequence (P25100 whole entry)

[5] = target: T5, Alpha-1A adrenergic receptor (Homo sapiens) (UniProt P35348); test: Ability to activate cloned human alpha-1A receptor expressed in rat-1 fibroblasts via calcium mobilization through Gq coupled PLC pathway expressed as percent of phenylephrine (40 uM) response; type: functional; in short: as §1
T5 sequence (whole entry): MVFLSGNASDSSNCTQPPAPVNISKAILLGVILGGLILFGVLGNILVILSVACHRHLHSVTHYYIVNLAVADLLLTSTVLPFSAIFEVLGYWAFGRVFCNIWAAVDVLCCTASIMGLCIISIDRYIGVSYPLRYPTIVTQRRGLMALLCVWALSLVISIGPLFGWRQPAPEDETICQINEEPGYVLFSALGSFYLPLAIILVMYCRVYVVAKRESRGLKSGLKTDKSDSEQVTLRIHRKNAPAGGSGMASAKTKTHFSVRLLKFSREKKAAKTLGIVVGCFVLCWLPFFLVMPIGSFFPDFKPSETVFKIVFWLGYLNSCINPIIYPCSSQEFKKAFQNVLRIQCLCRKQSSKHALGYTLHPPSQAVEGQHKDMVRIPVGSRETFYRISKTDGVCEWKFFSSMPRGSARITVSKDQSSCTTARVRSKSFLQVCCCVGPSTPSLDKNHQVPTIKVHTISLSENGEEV

[6] = target: T6, Alpha-1A adrenergic receptor (Homo sapiens, UniProt P35348); test: Activation of recombinant human adrenergic,alpha-1A receptor expressed in rat-1 fibroblasts determined via calcium mobilization through Gq coupled PLC pathway; type: functional; in short: as §1
T6 sequence (P35348 whole entry): T5 sequence (whole entry)

[7] = target: T3, Alpha-1D adrenergic receptor; test: Binding affinity of compound towards human Alpha-1D adrenergic receptor expressed in rat-1 fibroblast membranes; type: cell membranes
In short: (§2)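 Radioligand binding was run on membranes from Rat-1 fibroblasts expressing human α1A, α1B or α1D adrenoceptor. Affinity is reported as pIC50 (±SEM), the mean of at least two experiments.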

[8] = target: T6, Alpha-1A adrenergic receptor; test: Binding affinity of compound towards Alpha-1A adrenergic receptor using membranes prepared from Rat-1 fibroblasts expressing human Alpha-1A adrenergic receptor; in short: as §2
[9] = target: T1, Alpha-1B adrenergic receptor; test: Binding affinity of compound towards human Alpha-1B adrenergic receptor expressed in rat fibroblast membranes; type: cell membranes, Membrane; in short: as §2

c1ccc(-c2ccoc2)c(OCC2=NCCN2)c1
EC50 [1]: 5.01 nM
Max [2]: 111%
EC50 [3]: 5.01 nM
Max [4]: 126%
Max [5]: 104%
EC50 [6]: 0.501 nM

Cc1cc(-c2ccccc2OCC2=NCCN2)sn1
EC50 [1]: > 100000 nM
EC50 [3]: > 100000 nM
Max [5]: 75%
EC50 [6]: 158 nM

c1ccc(-c2ncc[nH]2)c(OCC2=NCCN2)c1
EC50 [1]: > 100000 nM
EC50 [3]: > 100000 nM
Max [5]: 122%
EC50 [6]: 100 nM

c1ccc(-c2ccsc2)c(OCC2=NCCN2)c1
EC50 [1]: 15.8 nM
Max [2]: 103%
EC50 [3]: 12.6 nM
Max [4]: 120%
Max [5]: 98%
EC50 [6]: 0.251 nM

c1c[nH]c(-c2ccccc2OCC2=NCCN2)c1
EC50 [1]: 1 nM
IC50 [7]: 53.7 nM
IC50 [8]: 32.4 nM
Max [2]: 104%
EC50 [3]: 6.31 nM
Max [4]: 111%
Max [5]: 99%
EC50 [6]: 1.26 nM
IC50 [9]: 269 nM

c1ccc(-c2ccns2)c(OCC2=NCCN2)c1
EC50 [1]: 12.6 nM
Max [2]: 56%
EC50 [3]: 25.1 nM
Max [4]: 82%
Max [5]: 99%
EC50 [6]: 5.01 nM

CCN(CC)C(=O)c1ccccc1OCC1=NCCN1
EC50 [1]: > 5010 nM
EC50 [3]: > 5010 nM
EC50 [6]: > 5010 nM

c1csc(-c2ccccc2OCC2=NCCN2)c1
EC50 [1]: 3.98 nM
Max [2]: 112%
EC50 [3]: 15.8 nM
Max [4]: 93%
Max [5]: 101%
EC50 [6]: 1 nM

Cc1ccc(-c2ccccc2OCC2=NCCN2)s1
EC50 [1]: > 100000 nM
EC50 [3]: > 100000 nM
Max [5]: 97%
EC50 [6]: 25.1 nM

c1coc(-c2ccccc2OCC2=NCCN2)c1
EC50 [1]: 10 nM
Max [2]: 110%
EC50 [3]: > 100000 nM
Max [5]: 106%
EC50 [6]: 1.26 nM

Cc1ccoc1-c1ccccc1OCC1=NCCN1
EC50 [1]: > 100000 nM
IC50 [7]: 417 nM
IC50 [8]: 34.7 nM
EC50 [3]: > 100000 nM
Max [5]: 99%
EC50 [6]: 3.16 nM
IC50 [9]: 776 nM

Cn1nccc1-c1ccccc1OCC1=NCCN1
EC50 [1]: > 100000 nM
EC50 [3]: > 100000 nM
Max [5]: 107%
EC50 [6]: 39.8 nM

c1ccc(-c2ccncc2)c(OCC2=NCCN2)c1
EC50 [1]: > 100000 nM
EC50 [3]: > 100000 nM
EC50 [6]: > 100000 nM

CS(=O)(=O)Nc1ccc(F)c([C@@H](O)CN)c1 [NS-49]
EC50 [1]: > 100000 nM
EC50 [3]: > 100000 nM
Max [5]: 86%
EC50 [6]: 316 nM

Cc1cnsc1-c1ccccc1OCC1=NCCN1
EC50 [1]: > 100000 nM
EC50 [3]: > 100000 nM
Max [5]: 104%
EC50 [6]: 12.6 nM

c1cncc(-c2ccccc2OCC2=NCCN2)c1
EC50 [1]: 79.4 nM
IC50 [7]: 257 nM
IC50 [8]: 50.1 nM
Max [2]: 111%
EC50 [3]: 158 nM
Max [4]: 38%
Max [5]: 109%
EC50 [6]: 2 nM
IC50 [9]: 1290 nM

c1ccc(-c2cc[nH]n2)c(OCC2=NCCN2)c1
EC50 [1]: 79.4 nM
Max [2]: 39%
EC50 [3]: > 100000 nM
Max [5]: 119%
EC50 [6]: 5.01 nM

c1ccc(-c2cnccn2)c(OCC2=NCCN2)c1
EC50 [1]: 631 nM
Max [2]: 46%
EC50 [3]: > 100000 nM
Max [5]: 97%
EC50 [6]: 2.51 nM

c1ccc(-c2ccccc2NCC2=NCCN2)cc1
EC50 [1]: > 100000 nM
EC50 [3]: 794 nM
Max [4]: 20%
Max [5]: 101%
EC50 [6]: 7.94 nM

c1ccc(-c2ccccc2OCC2=NCCN2)nc1
EC50 [1]: > 100000 nM
IC50 [7]: 1120 nM
IC50 [8]: 115 nM
EC50 [3]: > 100000 nM
EC50 [6]: 12.6 nM
IC50 [9]: 2040 nM

Cc1ccnc(-c2ccccc2OCC2=NCCN2)c1
EC50 [1]: > 100000 nM
IC50 [7]: 1410 nM
IC50 [8]: 1290 nM
EC50 [3]: > 100000 nM
EC50 [6]: > 100000 nM
IC50 [9]: 2450 nM

Cc1cccc(-c2ccccc2OCC2=NCCN2)n1
EC50 [1]: > 100000 nM
EC50 [3]: > 100000 nM
Max [5]: 80%
EC50 [6]: 126 nM

Cc1csc(-c2ccccc2OCC2=NCCN2)n1
EC50 [1]: > 100000 nM
EC50 [3]: > 100000 nM
Max [5]: 104%
EC50 [6]: 25.1 nM

c1ccc(-c2ccccc2OCC2=NCCN2)cc1
EC50 [1]: > 100000 nM
IC50 [7]: 324 nM
IC50 [8]: 27.5 nM
EC50 [3]: > 100000 nM
EC50 [6]: 3.16 nM
IC50 [9]: 741 nM

c1ccc(-c2nccs2)c(OCC2=NCCN2)c1
EC50 [1]: 20 nM
Max [2]: 100%
EC50 [3]: 31.6 nM
Max [4]: 113%
Max [5]: 102%
EC50 [6]: 2.51 nM

c1ccc(-c2ccncn2)c(OCC2=NCCN2)c1
EC50 [1]: > 100000 nM
EC50 [3]: > 100000 nM
EC50 [6]: > 100000 nM

c1cnc(-c2ccccc2OCC2=NCCN2)nc1
EC50 [1]: > 100000 nM
EC50 [3]: > 100000 nM
Max [5]: 90%
EC50 [6]: 1260 nM
